Compound activity from PubChem.
APP 5UTR inh: APP translation inhibition | 190,000 compounds, 0.82% hits | SH-SY5Y APP 5'UTR-luciferase reporter, luminescence | inhibition, % at 2 µM;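 active = inhibition above a set limit, derived from the sample mean plus 3 SD, cut at about 45% in these data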
FLuc inhib CS: Photinus pyralis luciferase inhibition counter-screen | P08659 | ATPLite firefly luciferase biochemical luminescence, 10 min | inhibition, % at 10 µM | 200,000 compounds, 1.5% hits | AID 1006;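 active = inhibition above about 50% when tested at 10 µM, limit read from the data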
Target sequence (P08659 whole entry, looked up): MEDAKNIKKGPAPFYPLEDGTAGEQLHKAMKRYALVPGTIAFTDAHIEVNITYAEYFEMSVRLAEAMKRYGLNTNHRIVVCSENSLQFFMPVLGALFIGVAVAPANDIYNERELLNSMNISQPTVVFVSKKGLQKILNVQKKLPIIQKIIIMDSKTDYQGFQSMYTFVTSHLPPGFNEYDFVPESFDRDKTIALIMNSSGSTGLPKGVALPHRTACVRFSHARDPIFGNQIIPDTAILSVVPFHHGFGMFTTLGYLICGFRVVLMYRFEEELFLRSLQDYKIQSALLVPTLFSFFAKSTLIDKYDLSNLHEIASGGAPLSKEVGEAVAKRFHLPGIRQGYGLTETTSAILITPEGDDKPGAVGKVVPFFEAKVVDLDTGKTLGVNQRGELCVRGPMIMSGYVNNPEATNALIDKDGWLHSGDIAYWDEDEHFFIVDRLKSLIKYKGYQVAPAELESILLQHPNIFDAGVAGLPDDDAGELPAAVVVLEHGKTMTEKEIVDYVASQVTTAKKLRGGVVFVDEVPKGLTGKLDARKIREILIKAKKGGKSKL
FLuc stim CS: affects firefly luciferase, flagging false hits in luciferase stimulation screens; ATPlite luciferase biochemical, luminescence, 10 min; 0 = ATP-free wells, 1 = DMSO control; 200,000 tested, under 10 active; activation factor at 10 µM; P08659; AID 1027;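 active = luciferase activation factor, scaled between plate controls, of at least 2 with compound at 10 µM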
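System: Luciferase/luciferin detection reagent, cell-free biochemical luciferase assay | Medium: PBS buffer for ATP | Dosing: Test compounds dosed from 2 mM stocks in 100% DMSO | Timing: 10 min at ambient temperature | Signal: Luminescence measurement of luciferase light output | Evaluation: Luciferase activation, seen as luminescence increase over controls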
APP 5'UTR act: activates APP 5'UTR luciferase reporter; activation, % at 2 µM; SH-SY5Y APP 5'UTR luciferase reporter, luminescence; zero percent = DMSO vehicle wells; 190,000 compounds, 1% hits;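 active = activation above a set limit, based on mean plus 3 SD of controls, cut at about 140% in these data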
NF-kB neuron act: raises NF-kB expression in human neuronal cells. NF-kB reporter expression; stronger effect = higher value. fold change at 12.5 µM. 190,000 compounds, 1.6% hits; in the data active = fold change above about 3.3
STAT1 activator: STAT1 signaling activation; NIH 3T3 STAT1-luciferase reporter, IFN-gamma, luminescence; 100% = IFN-gamma alone, no compound; activation (% of control), % at 5.5 µM; 200,000 compounds, 2.6% hits; AID 932;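 active = activation above the screen-wide mean activation plus 3 SD, cut at about 130% in these data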;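 also: raw ratio to IFN-gamma control signal so 100% means no change and 0% no light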
The depositor's hits bear a star; x = no result shown. An excerpt weighted towards active compounds, which were near 4.8% of everything screened.

SMILES | APP 5UTR inh | FLuc inhib CS | FLuc stim CS | APP 5'UTR act | NF-kB neuron act | STAT1 activator
O=C(COC(=O)c1ccccc1[N+](=O)[O-])c1ccc(C2CCCCC2)cc1 | -36 | 80* | 0.2 | 36 | 0.42 | 84
Cc1ccc(NC(=O)COc2ccccc2[N+](=O)[O-])nc1 | -31 | 80* | 0.2 | 31 | 5.5* | 95
O=C(N/N=C/c1cccc(F)c1)c1c(O)c2c([nH]c1=O)CCCC2 | -142 | 5 | 0.9 | 142* | 1.2 | 103
Clc1ccc2c(c1)C(c1cccs1)=NNC(c1cccnc1)=N2 | 12 | -2 | 1 | -13 | 1.1 | 102
Cc1nn(-c2ccccc2)c(C)c1/C=N/NC(=O)c1cc(-c2cccs2)[nH]n1 | 93* | 0 | 1 | -93 | 0.65 | 101
CCc1nc2ccccc2n1Cc1ccccc1F | -4 | -4 | 1 | 4 | 1.2 | 92
Cc1ccc(-c2nc(C#N)c(NCc3ccco3)o2)cc1 | -73 | 4 | 1 | 73 | 3.6* | 113
CSc1nnc(-c2sc3cc(C(F)(F)F)cnc3c2-c2ccccc2)n1C | 33 | -6 | 1.1 | -33 | 1 | 102
C=CCNC(=S)Nc1nc2c(cc1C(=O)OCC)CCCC2 | -6 | 2 | 1 | 6 | 1.5 | 110
COCCN1CCC(CNCc2cn(-c3cc(C)ccc3C)nc2-c2ccccc2)C1 (configuration not stated) | 17 | -5 | 1.1 | -17 | 1.2 | 90
Cc1cccc(C)c1NC(=O)Cn1cnc2c(=O)n(C)c(=O)n(C)c21 | 4 | -10 | 1.1 | -4 | 0.89 | 92
COc1ccc(NC(=O)C(c2ccccc2)N(C)C(=O)c2ccc(=O)[nH]c2)cc1 (configuration not stated) | -12 | -5 | 1 | 12 | 1.1 | 114
COc1ccc(/C=C/C(=O)OCC(=O)NC(=O)NC(C)(C)C)cc1 | -21 | -9 | 1.1 | 21 | 0.85 | 104
CCOc1ccc(NC(=O)Nc2ccc3nsnc3c2)cc1 | 1 | 6 | 0.9 | -1 | 1.5 | 125
COc1cccc(C(=O)O/N=C(\N)c2ccncc2)c1 | -106 | 89* | 0.1 | 106 | 2.5 | 139*
Cc1ccc(N=Cc2ccc(N(C)C)cc2)cc1 | 4 | 5 | 0.9 | -4 | 1.2 | 100
CCc1ccc2c(c1)[C@H]1OCC[C@H]1[C@@H](c1cccs1)N2 | 65* | 12 | 0.9 | -65 | 1.6 | 97
COc1ccc(CNC(=O)C(=O)NCC2OCCN2S(=O)(=O)c2cccs2)cc1 (configuration not stated) | 2 | -13 | 1.1 | -2 | 1.1 | 106
Cc1occc1C(=O)N/N=C/c1c[nH]c2ccccc12 | -143 | 16 | 0.8 | 143* | 3 | 132*
C/C(=C\c1ccccc1)C(=O)NCCc1ccccc1 | -177 | 34 | 0.7 | 177* | 4.5* | 105
COc1cc(/C=C/C(=O)O)cc(S(=O)(=O)N2CCc3ccccc3C2)c1OC | 12 | -4 | 1 | -12 | 1.3 | 92
Cc1ccccc1-c1nnc(-c2ccc(Cl)cc2)o1 | 7 | 15 | 0.8 | -7 | 4.1* | 138*
O=C(COC(=O)c1cc[n+]([O-])cc1)NCc1ccccc1Cl | 1 | -3 | 1 | -1 | 0.96 | 103
Cc1ccc(C(=O)/C=C\C(=O)c2ccc(C)cc2)cc1 | 88* | 0 | 1 | -88 | 2.4 | 93
Cc1ccccc1OCCn1cnc2c(N)ncnc21 | -2 | 1 | 1 | 2 | 1.6 | 129*
Cc1c(/C=N\NC(=O)c2c[nH]c3ccccc23)cnn1C | -27 | 34 | 0.7 | 27 | 1.3 | 118
O=C1CN(C(=O)Cn2ncc(Cl)c(Cl)c2=O)c2ccccc2N1 | 90* | -6 | 1.1 | -90 | 0.97 | 91
CC(=O)/C=C/c1ccc(C)o1 | 0 | -4 | 1 | 0 | 1.2 | 114
COc1ccc(C(=O)C2CCCN(S(=O)(=O)C(C)C)C2)c(C)c1 (configuration not stated) | -16 | -5 | 1 | 16 | 1 | 94
c1ccc2c(CNc3ccc(CNc4ncn[nH]4)cc3)cccc2c1 | -14 | -3 | 1 | 14 | 0.83 | 90
